The structures appear in SMILES notation. A value given as a limit tells only on which side of the number the result lay.

As a reminder, the IC50 is the concentration needed to halve the response being measured. Read a high IC50 as lower potency.

The test has as its target ALK tyrosine kinase receptor (Homo sapiens, UniProt Q9UM73). Description: Inhibition of ALK by time-resolved fluorescence assay. The method in brief: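 Baculovirus-expressed ALK (30 ng/ml) on plates coated with GST–PLC-gamma substrate in TBS. Reaction ran 15 min at 37 °C. Europium-labeled anti-phosphotyrosine antibody was added for 1 h at 37 °C, then enhancement solution for 30 min, and TRF was read. IC50 came from a variable-slope sigmoidal fit of % inhibition vs log concentration.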

Chain of ALK tyrosine kinase receptor (Q9UM73 whole entry): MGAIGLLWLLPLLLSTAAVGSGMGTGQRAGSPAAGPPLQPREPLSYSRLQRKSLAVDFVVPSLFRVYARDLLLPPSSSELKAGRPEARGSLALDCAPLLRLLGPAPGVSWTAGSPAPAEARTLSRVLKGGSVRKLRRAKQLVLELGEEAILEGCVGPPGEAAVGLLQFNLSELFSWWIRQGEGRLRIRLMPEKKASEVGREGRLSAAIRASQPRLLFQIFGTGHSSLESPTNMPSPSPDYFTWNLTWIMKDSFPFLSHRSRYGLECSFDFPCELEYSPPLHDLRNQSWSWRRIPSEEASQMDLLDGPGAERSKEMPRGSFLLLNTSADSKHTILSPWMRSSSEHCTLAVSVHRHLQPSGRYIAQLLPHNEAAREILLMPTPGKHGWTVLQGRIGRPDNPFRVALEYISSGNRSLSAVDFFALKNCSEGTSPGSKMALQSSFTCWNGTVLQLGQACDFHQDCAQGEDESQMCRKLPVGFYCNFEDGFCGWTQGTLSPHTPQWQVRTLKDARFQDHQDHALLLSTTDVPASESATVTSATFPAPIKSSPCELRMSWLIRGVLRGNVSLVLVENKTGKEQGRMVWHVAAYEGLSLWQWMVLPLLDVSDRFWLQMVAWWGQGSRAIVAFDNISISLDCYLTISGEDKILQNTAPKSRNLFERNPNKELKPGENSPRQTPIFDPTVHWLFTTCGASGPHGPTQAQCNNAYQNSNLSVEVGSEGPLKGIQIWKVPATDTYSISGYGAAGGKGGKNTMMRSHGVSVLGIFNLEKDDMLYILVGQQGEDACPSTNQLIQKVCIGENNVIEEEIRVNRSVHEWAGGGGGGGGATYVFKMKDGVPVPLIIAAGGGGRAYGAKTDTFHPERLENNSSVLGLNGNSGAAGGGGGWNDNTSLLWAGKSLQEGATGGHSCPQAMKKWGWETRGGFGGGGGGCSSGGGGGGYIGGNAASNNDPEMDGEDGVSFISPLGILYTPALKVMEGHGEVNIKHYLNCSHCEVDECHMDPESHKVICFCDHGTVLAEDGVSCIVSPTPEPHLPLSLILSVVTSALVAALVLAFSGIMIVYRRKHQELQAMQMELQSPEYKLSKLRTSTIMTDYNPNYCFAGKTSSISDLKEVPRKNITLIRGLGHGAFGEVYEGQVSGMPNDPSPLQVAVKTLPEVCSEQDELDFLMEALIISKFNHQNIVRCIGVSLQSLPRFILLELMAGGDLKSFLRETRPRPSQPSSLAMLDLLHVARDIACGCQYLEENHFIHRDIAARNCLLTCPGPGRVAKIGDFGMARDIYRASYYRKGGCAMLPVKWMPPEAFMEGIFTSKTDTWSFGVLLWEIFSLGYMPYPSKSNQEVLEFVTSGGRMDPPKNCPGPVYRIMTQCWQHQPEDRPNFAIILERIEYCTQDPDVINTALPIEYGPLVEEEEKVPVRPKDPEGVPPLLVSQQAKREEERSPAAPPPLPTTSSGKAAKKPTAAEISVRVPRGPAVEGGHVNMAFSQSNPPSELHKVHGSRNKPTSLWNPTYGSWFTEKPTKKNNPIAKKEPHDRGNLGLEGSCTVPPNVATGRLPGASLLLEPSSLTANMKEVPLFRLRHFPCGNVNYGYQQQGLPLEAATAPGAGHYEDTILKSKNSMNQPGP

In turn, `CCOC(=O)c1ccc(-c2cnc3c(c2)N(Cc2cc(Cl)ccc2C(F)(F)F)CCN3)cc1` returned an IC50 of over 3000 nM. Regarding `CN1CCN(c2ccc(-c3cnc4c(c3)N(S(=O)(=O)c3cc(F)ccc3F)CCN4)cn2)CC1`, the IC50 turned out to be 465 nM. `CN1CCN(c2ccc(-c3cnc4c(c3)N(Cc3cc(Cl)ccc3Cl)CCN4C)cn2)CC1` displayed an IC50 of over 3000 nM. With `O=C(c1ccc(-c2cnc3c(c2)N(Cc2ccccc2)CCN3)cc1)N1CCC[C@H]1CN1CCCC1` the figure was 256 nM.

`O=C(c1ccc(-c2cnc3c(c2)N(Cc2cc(F)ccc2F)CCN3)cc1)N1CCC[C@H]1CN1CCCC1` returned an IC50 of 15 nM. With `CN1CCN(c2ccc(-c3cnc4c(c3)C(Cc3cc(F)ccc3F)CCN4)cn2)CC1` (stereo not drawn) the figure was 1540 nM. Compound `CN1CCN(c2ccc(-c3cnc4c(c3)N(Cc3c(Cl)cccc3C(F)(F)F)CCN4)cn2)CC1` displayed an IC50 of 506 nM.

Consider `O=C1CNc2ncc(-c3ccc(C(=O)N4CCC[C@H]4CN4CCCC4)cc3)cc2N1Cc1c(Cl)cccc1Cl`, for which the IC50 is 278 nM.

For `O=C1CNc2ncc(-c3ccc(C(=O)N4CCC[C@H]4CN4CCCC4)cc3)cc2N1Cc1cc(F)ccc1F`, the IC50 was determined as 145 nM. The figure for `CN1CCN(c2ccc(-c3cnc4c(c3)N(C(=O)Cc3cc(F)ccc3F)CCN4)cn2)CC1` is over 10000 nM; for `CN1CCN(c2ccc(-c3cnc4c(c3)C(Oc3c(F)ccc(F)c3Cl)CCN4)cn2)CC1` (stereo not drawn) it is over 10000 nM. Compound `O=C1CNc2ncc(-c3ccc(C(=O)N4CCC[C@H]4CN4CCCC4)cc3)cc2N1Cc1ccccc1` gave a half-maximal inhibitory concentration (IC50) of over 10000 nM.

For the compound `O=C(c1ccc(-c2cnc3c(c2)N(Cc2c(Cl)cccc2Cl)CCN3)cc1)N1CCC[C@H]1CN1CCCC1`, the midpoint of inhibition, the IC50, lay at 27 nM.

Source of the values: ChEMBL document CHEMBL1165965, “Synthesis and structure-activity relationships of 1,2,3,4-tetrahydropyrido[2,3-b]pyrazines as potent and selective inhibitors of the anaplastic lymphoma kinase” (Bioorg Med Chem, 2010).
